In the library only some 0.64% were active in any assay of this set; here they are far more common.
Rad51 HR inh: Rad51 (human) homologous recombination inhibition | Q06609 | hRad51 DNA strand exchange, fluorescence dequenching | inhibition, % at 10 µM | hit rate 0.085% among 200,000 | AID 1385;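 active means inhibition above 40% at the single screening dose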;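 further: 0% = DMSO control wells and 100% = blanks with heterologous ssDNA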
Target sequence (Q06609 whole entry, looked up): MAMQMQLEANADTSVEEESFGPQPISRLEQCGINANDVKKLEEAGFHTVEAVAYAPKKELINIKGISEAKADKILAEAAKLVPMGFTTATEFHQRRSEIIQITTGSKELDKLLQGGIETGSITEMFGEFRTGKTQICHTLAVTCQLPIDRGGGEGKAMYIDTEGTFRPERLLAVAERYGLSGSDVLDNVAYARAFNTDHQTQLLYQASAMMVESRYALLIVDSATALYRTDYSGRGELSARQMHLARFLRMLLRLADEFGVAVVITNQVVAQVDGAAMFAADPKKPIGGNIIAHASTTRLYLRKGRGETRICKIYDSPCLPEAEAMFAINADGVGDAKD
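material = hRad51 filaments on single-stranded DNA | reagent = Donor/quencher-labelled 47-bp dsDNA substrate | compound = 10 µM final, single point | schedule = strand-exchange reaction 15 min at room temperature | measured by = fluorescein emission 520 nm, excitation 485 nm | read-out basis = % inhibition versus plate control and blank means | benchmarks = plate controls and plate blanks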
TNF necrop inh: inhibitors of TNF-alpha induced necroptosis in Jurkat FADD-/- cells. Jurkat FADD-/- TNF necroptosis rescue, ATP luminescence, 24 h; 0 = TNF only, 100 = no-TNF cells. activation (protection from cell death), % at 10 µM. hit rate 0.068% among 220,000. AID 463075;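 active means activation, meaning protection from cell death, of at least 50% relative to plate controls; inactive means activation below 50%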;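 further: necroptosis triggered by 40 ng/mL TNF-alpha added together with compound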
zVAD death inh: blocks zVAD induced death of L929 cells | hit rate 0.38% among 220,000 | L929 zVAD necroptosis rescue, ATP luminescence, 24 h; with zVAD 60 µM | viability rescue, % at 10 µM;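 active means activation, scaled between plate controls, above about 75%, limit read from the data; inactive means activation under that limit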;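 further: 0% = zVAD with DMSO and 100% = DMSO alone without zVAD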
sdo1 growth: restores growth of sdo1-depleted yeast; S. cerevisiae sdo1-depleted JHY4D growth rescue, OD600 30 h; hits give high values; pdr5 snq2 efflux-pump mutant strain; z-score at 10 µM; hit rate 0.21% among 140,000; AID 817;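 active means z-score above 3 at both the 24 hr and the 30 hr optical density reads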;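 further: z-score against mean and SD of all compound wells on the same plate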
The depositor's hits bear a star; / = no result shown.

SMILES | Rad51 HR inh | TNF necrop inh | zVAD death inh | sdo1 growth
O=C(Nc1ccc(Cl)cn1)C1COc2ccccc2O1 (stereo not drawn) | -19 | 89* | 38 | /
COc1cc(/C=N/Nc2nc3ccccc3o2)cc(OC)c1O | 9 | 14 | 4 | 0.47
CC(=O)c1ccc(N2CCN(C(=O)COc3ccccc3F)CC2)c(F)c1 | -7 | -1 | 1 | -0.32
Cc1ccc(NC(=O)Cn2cnc3c(cnn3C(C)(C)C)c2=O)cc1 | -4 | 2 | 84* | -0.98
COC(C(=O)Nc1ccccc1F)c1ccccc1 (stereo not drawn) | 8 | 84* | 10 | -0.12
C/C(Cl)=C/CN1C(=O)C2C3C=CC(C3)C2C1=O (stereo not drawn) | -3 | 68* | 4 | -0.48
COCc1cc(C)nc2sc(C(=O)NCCO)c(-n3cccc3)c12 | 45* | 1 | 5 | /
Fc1ccccc1-c1ccc(/C=N/Nc2nc3ccccc3[nH]2)o1 | 5 | -2 | 1 | -1.4
CC(=O)N(c1ccccc1)c1nnc(-c2cnc(C)cn2)s1 | 1 | 76* | 37 | /
CCOC(=O)c1c(C)[nH]c(C=Nc2ccccc2)c1O | -4 | -2 | 0 | -1.1
COc1ccc(-c2cnc[nH]2)cc1 | -10 | 0 | 1 | /
COc1ccc(-n2c(C)nc3sc4c(c3c2=O)CCCC4)cc1 | 3 | 89* | 8 | /
CCOC(=O)N1CCC(Nc2c(NCCCN3CCN(C4CCCCC4)CC3)c(=O)c2=O)CC1 | 0 | 1 | 3 | /
CS(=O)(=O)c1ccc2nc(NC(=O)Nc3cccc(Cl)c3)sc2c1 | -1 | -7 | 83* | 1.2
CCOC(=O)N1CCN(C(=O)CCNS(=O)(=O)c2cc(Br)cnc2N)CC1 | 5 | 18 | 86* | 0.63
C=CCNc1oc(-c2ccc(OC)cc2)nc1C#N | 89* | -1 | 1 | 0.77
Cc1cnc(NC(=O)C2COc3ccccc3O2)s1 (stereo not drawn) | 5 | 76* | 1 | -1.1
Oc1[nH]c2ccccc2c1C=Nc1ccc2c(c1)OCO2 | -3 | -1 | 74 | -0.59
O=C(COC(=O)c1cccc(O)c1)Nc1ccc(OC(F)F)cc1 | 15 | 0 | 1 | /
COc1ccc(NC(=O)Cn2cnc3c(cnn3C(C)(C)C)c2=O)cc1OC | 19 | 2 | 3 | /
CCOC(=O)Cc1[nH]nc2c1C(c1ccoc1)C(C#N)=C(N)O2 (stereo not drawn) | -8 | -3 | 1 | 0.34
Cc1ccc(Oc2ccccc2/C=C2\SC(=O)N(C)C2=O)cc1 | -11 | 52* | 0 | -1.6
Cc1c(C(=O)N/N=C/c2ccc(O)c(Br)c2)sc(N)c1C#N | -8 | 8 | 76* | -0.21
Cc1nc2cc(NC(=O)NCc3ccc4c(c3)OCO4)ccc2o1 | -1 | -1 | 0 | 0.7
CCc1ccc(NC(=O)CCN2C(=O)c3cccnc3C2=O)cc1 | 2 | 1 | 0 | 0.53
SMILES | Rad51 HR inh | TNF necrop inh | zVAD death inh | sdo1 growth
CCCOc1ccccc1N/C(=N/c1nc(C)cc(C)n1)NC(=O)COc1ccc(OC)cc1 | 97* | -1 | -2 | -0.64
COc1ccc(C(=O)Nc2cccc(C)c2)cc1S(=O)(=O)N1CCOCC1 | 3 | 0 | 0 | 0.09
CCN(CC)S(=O)(=O)c1ccc(-c2nnc(SCC(=O)Nc3ccc(OC)cc3)o2)cc1 | 5 | 1 | 1 | -1.9
CN(C(=O)CSc1nnc(-c2ccncc2)n1-c1ccccc1)C1CCS(=O)(=O)C1 (stereo not drawn) | 48* | 1 | 0 | /
Cc1cc(C(=O)N/N=C/c2ccc(-c3ccc(C)c(Cl)c3)o2)n[nH]1 | -4 | 11 | 15 | /
O=C1NC(=Nc2ccccc2)SC1Cc1cccc(Cl)c1Cl (stereo not drawn) | 1 | 79* | 1 | -0.42
O=C(CSCc1ccc([N+](=O)[O-])cc1)NC1CC2CCC1C2 (stereo not drawn) | 0 | 63* | 5 | 0.03
NC(=O)NC(=O)COC(=O)c1cccc(S(=O)(=O)N2CCCCCC2)c1 | 46* | 2 | -1 | /
O=C1NCC(O)=C1C=NCCCO | / | 2 | 6 | 0.7
COc1ccc(-n2cnnc2SCC(=O)Nc2cc(C)on2)cc1 | 44* | 1 | 2 | /
COC(C(=O)NNC(=O)Cc1ccc(Cl)cc1)c1ccccc1 (stereo not drawn) | 8 | 6 | 1 | /
CCN1CCN(Cc2ccc(NC(=O)c3cc(NC(=O)c4cncc(-c5ccc(C#N)cc5)c4)cc(OC)c3)cc2C(F)(F)F)CC1 | -4 | -26 | 80* | /
CS(=O)(=O)N1CCc2cc(NC(=O)c3ccc(Cl)cc3Cl)ccc21 | -9 | -1 | 1 | /
